Results from different studies.
Lines come from different studies, so protocols differ.
Cell line: MOLT-4
Observed: cell growth or viability

COc1cccc2c1C(=O)c1c(O)c3c(c(O)c1C2=O)C[C@@](O)(C(=O)CO)C[C@@H]3O[C@H]1C[C@H](N)[C@H](O)[C@H](C)O1  IC50 (96 h): 2.61 nM
COc1ccc(Nc2ncnc3c2ncn3Cc2ccc(C(=O)Nc3ccccc3N)cc2)cc1  IC50 (MTT; 72 h): 610 nM
CCS(=O)(=O)NC(=O)c1nc(N2CCc3cccc(C(=O)Nc4nc5ccccc5s4)c3C2)ccc1-c1cnn(CC23CC4CC(CC(C4)C2)C3)c1C  IC50 (MTS; 48 h): 5.1 nM
O=C(CSc1nc2ccccc2s1)N/N=C/c1ccc(OCC(=O)Nc2cccc(Br)c2)cc1  IC50 (MTS; 72 h): > 100000 nM
CN1CCC(NC2CCc3[nH]c4c(C(N)=O)ccc(-c5ccccc5Cl)c4c3C2)CC1 (centres unmarked)  IC50 (96 h): 18.7 nM
COc1cc([C@@H]2c3cc4c(cc3[C@@H](O[C@@H]3O[C@@H]5CO[C@@H](C)O[C@H]5[C@H](O)[C@H]3O)[C@H]3COC(=O)[C@H]23)OCO4)cc(OC)c1O  IC50 (MTS; 72 h): 180 nM
Cc1ncsc1-c1ccc([C@H](C)NC(=O)[C@@H]2C[C@@H](O)CN2C(=O)[C@@H](NC(=O)CCCCCCS(=O)(=O)NC(=O)c2nc(N3CCc4cccc(C(=O)Nc5nc6ccccc6s5)c4C3)ccc2-c2cnn(CC34CC5CC(CC(C5)C3)C4)c2C)C(C)(C)C)cc1  IC50 (MTS; 48 h): 4.5 nM
COc1ccc(Nc2ncnc3c2ncn3Cc2ccc(C(=O)NO)cc2)cc1  IC50 (MTT; 72 h): 460 nM
Cc1nc(Nc2ncc(C(=O)Nc3c(C)cccc3Cl)s2)cc(N2CC[C@H](O)C2)n1  IC50 (ATP luminescence; 72 h): > 10000 nM
O=C(NO)c1ccc(Cn2cnc3c(Nc4ccc(F)c(Cl)c4)ncnc32)cc1  IC50 (MTT; 72 h): 660 nM
Cc1ncsc1-c1ccc([C@H](C)NC(=O)[C@@H]2C[C@@H](O)CN2C(=O)[C@@H](NC(=O)CCCCCS(=O)(=O)NC(=O)c2nc(N3CCc4cccc(C(=O)Nc5nc6ccccc6s5)c4C3)ccc2-c2cnn(CC34CC5CC(CC(C5)C3)C4)c2C)C(C)(C)C)cc1  IC50 (MTS; 48 h): 4 nM
O=C(NO)c1ccc(Cn2cnc3c(Nc4ccc(Cl)cc4)ncnc32)cc1  IC50 (MTT; 72 h): 190 nM
Cc1c(-c2ccc(N3CCc4cccc(C(=O)Nc5nc6ccccc6s5)c4C3)nc2C(=O)O)cnn1CC12CC3CC(C1)CC(C(=O)NCCCCCCCCCCCCNc1cccc4c1C(=O)N(C1CCC(=O)NC1=O)C4=O)(C3)C2 (centres unmarked)  IC50 (MTS; 48 h): 49.4 nM
O=C(CSc1nc2ccccc2s1)N/N=C/c1ccc(OCC(=O)Nc2ccc(Br)cc2)cc1  IC50 (MTS; 72 h): > 100000 nM
